# Where “and” joins values, the source holds several entries; their conditions need not be identical. Equal entries are not always repeated. Calls of active or inactive are those of the source.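 How the source made its calls: active means signal drops and an active concentration is fitted at or below ten times the top valid dose of that sample; inconclusive means flat fit between -70 and -30%, or poor fit quality; inactive means the rest.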
# System: Vibrio harveyi BB721 quorum sensing luminescence, 9 h
# Test: reduction of constitutive QS bioluminescence – strain BB721, dry powder, set 2, counter-screen for LuxS inhibitor project, dose response (AID 493096)
# Conditions: not given
# Method in brief: (§1)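 Buffer or medium – AB medium · System – Vibrio harveyi BB721, strain with quorum sensing constitutively on · Quantity – culture at initial OD600 0.0005 · Schedule – compound exposure of 9 h at 30 °C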
row,Compound,AC50
1,COc1cc(NC(=O)CN2C(=O)NC(c3ccccc3)(c3ccccc3)C2=O)cc(OC)c1,0.769 µM and 1.14 µM
2,CCc1ccc(S(=O)(=O)Nc2ccc(Br)cn2)cc1,14.8 µM
3,Cc1cccc(NS(=O)(=O)c2ccc(Oc3ccccc3)cc2)n1,11.1 µM and 15.4 µM
4,Cc1cccc(NC(=O)c2ccc(Oc3ccccc3)cc2)n1,14.9 µM
5,O=C1C=C/C(=C/Br)O1,6.86 µM

# System: not listed separately
# Test: as above
# Conditions: Vibrio harveyi BB721 quorum sensing luminescence, 9 h; at 16 µM (top of the series)
# Method in brief: as §1
row,Compound,"activity change, negative = inhibition"
1,CCc1ccc(C(=O)Nc2ccc(Br)cn2)cc1,-2.33% (inactive)

# — PubChem BioAssay AID493096 (Broad Institute, 2011)
